High-throughput results: PubChem, several laboratories
Rows were chosen to be rich in hits. Some 3.1% of all compounds tested hit in one or more screens of this group.
PAFAH1B3 FP inh: PAFAH1B3 enzyme inhibitors, primary screen, biochemical, fluorescence polarization, human; hit rate 0.28% among 340,000; Platelet-activating factor acetylhydrolase IB subunit alpha1 (Homo sapiens), Q15102; recombinant PAFAH1B3, FP-rhodamine probe; inhibition, % at 3.39 µM; AID 492972, 2010;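 active means inhibition above the screen-wide average of all tested compounds plus 3 SD, cut at about 25% in these data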;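 further: 0% = enzyme with DMSO only and 100% = wells lacking PAFAH1B3 protein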
Apaf1 inhib: inhibitors of human Apaf-1 apoptosome, primary screen, biochemical, DEVD-Rh110 fluorescence, uHTS. Apoptotic protease-activating factor 1 (Homo sapiens), O14727. reconstituted apoptosome caspase-3 activity. inhibition, % at 20 µM. hit rate 0.71% among 330,000. AID 489030, 2010; active means inhibition of at least 40% at 20 µM;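 further: plate controls were DMSO wells for no effect and DEVD-CHO caspase inhibitor wells for full effect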
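System – cell-free apoptosome with Apaf-1, procaspase-3 and caspase-9 · Buffer or medium – pH 7.5 Hepes buffer with CHAPS, BSA, DTT · Also added – cytochrome c with DEVD-Rh110 · Times – 30 min compound preincubation, 50 min activation, room temperature · Technique – Rh110 fluorescence intensity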
PAFAH1B2 FP inh: PAFAH1B2 enzyme inhibitors, primary screen, biochemical, fluorescence polarization, human; inhibition, % at 3.39 µM; recombinant PAFAH1B2, FP-rhodamine activity probe; AID 492953, 2010; hit rate 1.2% among 340,000;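 active means inhibition above the mean of all tested compounds plus 3 SD, cut at about 24% in these data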;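 further: 0% = enzyme with DMSO and 100% = wells lacking PAFAH1B2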
Target sequence (P68402 whole entry, looked up): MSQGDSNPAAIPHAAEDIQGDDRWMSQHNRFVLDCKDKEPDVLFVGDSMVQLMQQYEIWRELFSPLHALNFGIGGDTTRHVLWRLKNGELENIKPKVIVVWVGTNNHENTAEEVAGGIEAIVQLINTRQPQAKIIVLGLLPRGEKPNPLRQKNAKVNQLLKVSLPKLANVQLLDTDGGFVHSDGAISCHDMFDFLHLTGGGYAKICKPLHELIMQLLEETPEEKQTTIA
PAFAH2 inh: PAFAH2 enzyme inhibitors, primary screen, biochemical, fluorescence polarization, human; recombinant PAFAH2, FP-rhodamine activity probe; inhibition, % at 3.39 µM; Platelet-activating factor acetylhydrolase 2, cytoplasmic (Homo sapiens), Q99487; hit rate 0.99% among 340,000;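 active means inhibition above the mean over all tested compounds plus 3 SD, cut at about 30% in these data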;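 further: inhibitors block probe labeling of enzyme so polarization drops; 0% = enzyme with DMSO and 100% = wells lacking PAFAH2 protein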
pPAFAH FP inh: pPAFAH enzyme inhibitors, primary screen, biochemical, fluorescence polarization, human | Platelet-activating factor acetylhydrolase (Homo sapiens), Q13093 | recombinant pPAFAH, FP-rhodamine probe fluorescence polarization | inhibition, % at 3.39 µM | hit rate 1.5% among 330,000 | AID 463082, 2010;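 active means inhibition above the mean inhibition across the screen plus 3 SD, cut at about 25% in these data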;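 further: inhibitors block binding of the rhodamine activity-based probe so polarization drops; 0% = enzyme with DMSO and 100% = wells lacking pPAFAH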
Target sequence (Q13093 whole entry, looked up): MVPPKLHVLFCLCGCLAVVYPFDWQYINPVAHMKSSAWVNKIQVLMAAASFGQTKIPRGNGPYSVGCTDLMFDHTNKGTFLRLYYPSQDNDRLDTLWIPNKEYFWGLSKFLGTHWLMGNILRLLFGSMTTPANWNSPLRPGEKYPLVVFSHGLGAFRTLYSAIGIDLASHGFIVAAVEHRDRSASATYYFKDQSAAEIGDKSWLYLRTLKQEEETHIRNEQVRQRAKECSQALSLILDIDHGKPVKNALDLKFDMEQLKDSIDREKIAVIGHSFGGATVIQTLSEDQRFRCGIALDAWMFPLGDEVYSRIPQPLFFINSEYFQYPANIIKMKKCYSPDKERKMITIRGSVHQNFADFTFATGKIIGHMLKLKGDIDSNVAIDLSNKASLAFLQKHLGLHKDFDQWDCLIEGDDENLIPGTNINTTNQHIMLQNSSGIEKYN
PAFAH2 confirm: PAFAH2 enzyme inhibitors, confirmation, biochemical, fluorescence polarization, human; shares compounds with PAFAH2 inh; recombinant PAFAH2, FP-rhodamine activity probe; inhibition, % at 3.39 µM; hit rate 65% among 2,300; AID 493030, 2011;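 active means mean inhibition over three repeats above a set limit taken from the earlier primary screen, cut at about 30% in these data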;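 further: inhibitor blocks binding of rhodamine activity probe so polarization falls; 0% = enzyme with DMSO and 100% = wells lacking PAFAH2 protein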
The depositor's hits bear a star; nt = no result shown.

SMILES	PAFAH1B3 FP inh	Apaf1 inhib	PAFAH1B2 FP inh	PAFAH2 inh	pPAFAH FP inh	PAFAH2 confirm
CC(Cc1cccnc1)NC(=O)c1ccccc1OC1CCN(S(C)(=O)=O)CC1 (stereo not drawn)	0	4	-2	-1	-5	nt
Cc1cc(C(=O)Nc2c(F)cc(F)cc2Br)n(-c2ccccc2)n1	4	5	0	2	2	nt
CC1CCCC(NC(=O)c2cccs2)C1C (stereo not drawn)	11	12	3	5	1	nt
COc1cc([N+](=O)[O-])ccc1NC(=O)COC(=O)C=C(C)C	5	6	-5	-1	-2	nt
O=C(COC(=O)c1ccc(Cl)nc1)Nc1ccc2c(c1)CCC2	10	15	-8	42*	-2	32*
Cc1ccc(N2C(=O)CC(Sc3ccccc3C(=O)O)C2=O)cc1 (stereo not drawn)	2	-3	0	92*	4	-8
O=C(O)c1cccc(-n2cccc2/C=C\[N+](=O)[O-])c1	-2	-9	1	-3	15	nt
COc1ccc(C(=O)OCC(=O)NC2CC2)cc1OC	4	-6	3	67*	1	55*
O=C(COC(=O)c1ccc2ncsc2c1)Nc1ccc(OC(F)(F)F)cc1	-1	-1	0	73*	-10	70*
O=C(CSc1ccc(F)cc1)Nc1ccc(Br)cc1	-2	11	8	3	-1	nt
O=C(c1ccc(Oc2ccc(C(F)(F)F)cc2[N+](=O)[O-])cc1)N1CCOCC1	5	0	-5	34*	2	27
CCOC(=O)C1=C(COC(=O)C(CC)Oc2ccccc2)NC(=O)NC1C (stereo not drawn)	0	6	1	-1	0	nt
CCCCNC(=O)COC(=O)c1ccc(Cl)c(S(=O)(=O)N2CCCC2)c1	9	13	4	44*	13	21
COc1ccccc1/C=N/OC(=O)c1ccc(F)cc1	5	9	7	77*	5	64*
COc1ccc(NC(=O)COC(=O)CC2CCCC2)cc1	4	-3	3	58*	20	47*
COCC(=O)c1[nH]c2ccccc2c1C	6	-9	-2	2	1	nt
CCOC(=O)c1ccc2[nH]c(C)c(C)c2c1	13	5	4	2	10	nt
C#CCOCCOCCOCCNc1nc(N2CCN(C(=O)Cn3cc(CC(C)O)nn3)CC2)nc(N2CCN(C(=O)[C@H](CCCCN)n3cc(CCCC)nn3)CC2)n1 (stereo partly drawn)	4	nt	-4	-3	nt	nt
CC(C)CC(NC(=O)C(NC(=O)C1CCC(=O)N1C(=O)OCc1ccccc1)C(C)C)C(=O)N1CCCC1C(N)=O (stereo not drawn)	1	0	2	40*	-4	41*
O=C(COC(=O)CC1CC2CCC1C2)NCc1ccccc1 (stereo not drawn)	14	2	13	46*	22	29
O=C(COC(=O)C12CC3CC(CC(C3)C1)C2)NC12CC3CC(CC(C3)C1)C2	1	21	14	90*	23	86*
Cc1ccc(Cl)cc1NC(=O)COC(=O)c1ccc(CN2CCCC2=O)cc1	5	-3	0	60*	4	43*
COc1ccc(/C=C/C(=O)OCC(=O)NCCc2ccccc2)c(OC)c1	5	6	-2	76*	17	60*
CC1CC(C)CN(C(=O)COC(=O)COc2ccccc2C#N)C1 (stereo not drawn)	1	-15	9	0	-2	nt
COc1ccc(C(=O)OCC(=O)NC2CCCCCCC2)cc1OC	6	-3	-1	87*	13	78*
SMILES	PAFAH1B3 FP inh	Apaf1 inhib	PAFAH1B2 FP inh	PAFAH2 inh	pPAFAH FP inh	PAFAH2 confirm
CSc1ncccc1C(=O)OCC(=O)Nc1ccc2c(c1)OCO2	2	5	1	29	5	nt
CCC[C@H](CN[C@@H](CNC)[C@H](C)CC)NCCc1cc(C(F)(F)F)cc(C(F)(F)F)c1	8	12	7	2	0	nt
O=C(Nc1ccc(F)cc1)C1CCN(S(=O)(=O)c2cccc3nonc23)CC1	5	4	-1	-1	10	nt
CC/C(=N\Nc1ccnc2cc(Cl)ccc12)c1ccc(O)cc1	9	2	7	-3	6	nt
CC(=O)Nc1cccc(C(=O)OCC(=O)NC2CCCCCCC2)c1	9	14	-1	84*	-16	84*
Cc1cc(C)c(OCC(=O)Nc2ccccn2)c([N+](=O)[O-])c1	-1	4	1	33*	1	1
Cc1ccc(C(=O)OCC(=O)NCc2ccco2)cc1S(=O)(=O)N1CCOCC1	6	1	0	44*	17	39*
N#CC1(C#N)C(c2ccccc2)OC23CCCCCC2C1(C#N)C(=N)O3 (stereo not drawn)	-2	8	3	12	4	nt
CN1[C@@H]2CC[C@H]1CC(OC(=O)C(CO)c1ccccc1)C2 (stereo partly drawn)	2	-3	-3	0	2	nt
Nc1ccc(C(=O)OCC(=O)Nc2cccc(S(=O)(=O)NC3=NCCCCC3)c2)cc1[N+](=O)[O-]	4	0	3	54*	6	60*
O=C1CCCC/C=C\C[C@H](CC(=O)N(CCO)Cc2ccccc2)C(=O)N[C@@H](c2ccccc2)CO1	7	7	4	48*	6	33*
Cc1ccc(C(=O)OCC(=O)NCc2cccs2)cc1	-8	-1	-1	53*	18	46*
CC1CC(=O)Nc2ccccc2N1C(=O)CSc1ncnc2sccc12 (stereo not drawn)	6	0	-1	12	4	nt
Cc1ccsc1C(=O)OCC(=O)NCc1ccccc1	8	7	0	34*	8	23
O=C(COC(=O)c1ccco1)NNC(=O)c1ccc(Cl)cc1	11	-4	5	11	1	nt
Cc1cccnc1NC(=O)CSc1ncnc2sc(C)c(C)c12	-1	0	0	10	3	nt
CN(C)S(=O)(=O)c1cccc(C(=O)OCC(=O)Nc2ccccc2OC(F)F)c1	4	13	5	33*	11	25
Cc1cccc(C(=O)NNC(=O)c2ccccc2O)c1	-1	3	4	35*	2	16
CC1=NS(=O)(=O)NC(C)(C)C1	6	nt	7	0	nt	nt
Cc1ccc(OCc2nnc(SCC(=O)N3C(C)CCCC3C)o2)cc1 (stereo not drawn)	-3	13	0	-14	4	nt
COc1cc(CCC(=O)OCC(=O)Nc2ccc(C)cc2Br)cc(OC)c1OC	6	9	-1	7	6	nt
CCOc1ccc(CCNC(=O)c2ccc(CS(=O)Cc3ccc(Cl)cc3)o2)cc1 (stereo not drawn)	10	13	4	-6	24	nt
COc1ccc(C(=O)OCC(=O)NCCc2ccc(F)cc2)cc1S(=O)(=O)N1CCOCC1	13	-8	8	66*	7	47*
O=C1C=C(O)CC(c2ccc(Cl)c(Cl)c2)C1 (stereo not drawn)	4	-4	8	8	11	nt
CCC1CN(S(=O)(=O)c2ccc3c(c2)NC(=O)CC(=O)N3)c2cc(Cl)ccc2O1 (stereo not drawn)	5	23	11	45*	2	20
Cc1cccc(C(=O)NCC(=O)OCC(=O)NC2CCCCC2)c1	5	2	2	57*	5	41*
